Activity calls are given as the source filed them.
Columns and labels:
[1] = target: T1, Histone acetyltransferase RTT109 (Saccharomyces cerevisiae (strain ATCC 204508 / S288c) (Baker's yeast)) (UniProt Q07794); test: Inhibition of Vps75-stimulated recombinant Saccharomyces cerevisiae histone acetyltransferase Rtt109 assessed as H3K27 acetylated product at […] after 45 mins by Slot bolt inhibiton assay
T1 sequence (whole entry): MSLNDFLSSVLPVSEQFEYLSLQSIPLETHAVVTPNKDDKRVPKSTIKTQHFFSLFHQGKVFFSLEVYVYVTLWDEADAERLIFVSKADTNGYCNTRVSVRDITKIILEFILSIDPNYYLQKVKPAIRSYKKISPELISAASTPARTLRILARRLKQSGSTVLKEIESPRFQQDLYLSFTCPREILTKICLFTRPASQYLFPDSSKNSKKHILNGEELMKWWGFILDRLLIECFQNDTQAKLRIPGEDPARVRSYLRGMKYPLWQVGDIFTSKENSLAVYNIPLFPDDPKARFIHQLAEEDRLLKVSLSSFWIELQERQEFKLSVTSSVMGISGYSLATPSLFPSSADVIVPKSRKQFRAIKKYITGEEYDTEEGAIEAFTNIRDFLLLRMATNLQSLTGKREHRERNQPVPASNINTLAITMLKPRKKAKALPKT

[2] = Fluorescence quenching assessed as fluorescence signal reduction at 10 uM after 10 mins; type: physicochemical
Procedure, shortened: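 CPM (20 μM final) and CoA (5 μM final) reacted to completion in assay buffer (stable plateau, usually ~5 min); adduct solution added to wells preplated with compound; shaken 5 min, equilibrated 5 min at room temperature; fluorescence intensity read as percent signal reduction versus DMSO controls. Flagged as quencher at >20% signal reduction at 10 μM final compound.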

[3] = Fluorescence quenching in HTS buffer assessed as fluorescence signal reduction at 10 uM after 10 mins; type: physicochemical
[4] = Fluorescence quenching in HTS buffer with 20 uM 7-diethylamino-3-(4'-maleimidyl-phenyl)-4-methylcoumarin assessed as fluorescence signal reduction at 10 uM after 10 mins; type: physicochemical
[5] = target: T2, Histone acetyltransferase RTT109 (Saccharomyces cerevisiae (strain ATCC 204508 / S288c) (Baker's yeast), UniProt Q07794); test: Inhibition of Vps75-stimulated recombinant Saccharomyces cerevisiae histone acetyltransferase Rtt109 using Asf1-dH3-H4 as substrate assessed as coenzyme A production after 45 mins by CPM based HTS assay
T2 sequence (Q07794 whole entry): T1 sequence (whole entry)
Procedure, shortened: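 Recombinant Rtt109–Vps75 at 50 nM, with Asf1–dH3–H4 as substrate and acetyl-CoA as acetyl donor. Buffer contained freshly prepared 0.01% Triton X-100. The CoA product was detected by fluorescence of its CPM adduct. Plates had Z′ ≥0.5. IC50 came from a four-parameter variable-slope fit.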

[6] = target: T1, Histone acetyltransferase RTT109 (Saccharomyces cerevisiae (strain ATCC 204508 / S288c) (Baker's yeast)); test: Inhibition of Vps75-stimulated recombinant Saccharomyces cerevisiae histone acetyltransferase Rtt109 assessed as H3K56 acetylated product at […] after 45 mins by Slot bolt inhibiton assay
[7] = Fluorescence quenching in HTS buffer with […] CoA assessed as fluorescence signal reduction at 10 uM after 10 mins; type: physicochemical

COc1ccc(-c2nnc(Sc3ccc([N+](=O)[O-])c4nonc34)[nH]2)cc1
Activity [1]: Active
Activity [2]: Not Active
Activity [3]: Not Active
Activity [4]: Not Active
IC50 ([5]; read-out: IC50): 2.3 µM
Activity [6]: Active
Activity [7]: Not Active

[Br-].c1ccc(C[n+]2sc(Nc3ccccc3)nc2-c2ccccc2)cc1
Activity [2]: Not Active
Activity [3]: Not Active
Activity [4]: Not Active
IC50 ([5]; read-out: IC50): 3.1 µM
Activity [7]: Not Active

COc1ccc(-c2nnc(Sc3ccc([N+](=O)[O-])c4nonc34)o2)cc1
Activity [1]: Active
Activity [2]: Not Active
Activity [3]: Not Active
Activity [4]: Not Active
IC50 ([5]; read-out: IC50): 0.96 µM
Activity [6]: Active
Activity [7]: Not Active

O=S(=O)(C[n+]1sc(N(c2ccccc2)c2ccccc2)nc1-c1ccccc1)c1ccccc1.[Br-]
Activity [1]: inactive
Activity [2]: Not Active
Activity [3]: Not Active
Activity [4]: Not Active
IC50 ([5]; read-out: IC50): 50 µM
Activity [6]: inactive
Activity [7]: Not Active

COc1ccc(Cc2nnc(SC3=CS(=O)(=O)c4ccccc43)o2)cc1
Activity [1]: Active
Activity [2]: Not Active
Activity [3]: Not Active
Activity [4]: Not Active
IC50 ([5]; read-out: IC50): 7.1 µM
Activity [6]: Active
Activity [7]: Not Active

COc1ccc(N2C(=O)CC(Sc3n[nH]c(-c4ccccc4)n3)C2=O)cc1 (configuration not stated)
Activity [1]: Active
Activity [2]: Not Active
Activity [3]: Not Active
Activity [4]: Not Active
IC50 ([5]; read-out: IC50): 21 µM
Activity [6]: Active
Activity [7]: Not Active

O=[N+]([O-])c1ccc(Sc2nnc[nH]2)c2nsnc12
Activity [1]: Active
Activity [2]: Not Active
Activity [3]: Not Active
Activity [4]: Not Active
IC50 ([5]; read-out: IC50): 1.7 µM
Activity [6]: Active
Activity [7]: Not Active

O=[N+]([O-])c1c(Sc2ncnc3[nH]cnc23)cc(Cl)c2nsnc12
Activity [1]: Active
Activity [2]: Not Active
Activity [3]: Not Active
Activity [4]: Not Active
IC50 ([5]; read-out: IC50): 2.2 µM
Activity [6]: Active
Activity [7]: Not Active

Cc1ccc(S(=O)(=O)C[n+]2sc(N(c3ccccc3)c3ccccc3)nc2-c2ccccc2)cc1.[Br-]
Activity [2]: Not Active
Activity [3]: Not Active
Activity [4]: Not Active
IC50 ([5]; read-out: IC50): 42 µM
Activity [7]: Not Active

[O-][Cl+3]([O-])([O-])[O-].c1ccc(-c2nc(N(c3ccccc3)c3ccccc3)s[n+]2-c2ccccc2)cc1
Activity [1]: Active
Activity [2]: Not Active
Activity [3]: Not Active
Activity [4]: Not Active
IC50 ([5]; read-out: IC50): 3.5 µM
Activity [6]: Active
Activity [7]: Not Active

O=C1C=CC(=O)N1c1ccc2ccccc2c1
Activity [1]: Active
Activity [2]: Not Active
Activity [3]: Not Active
Activity [4]: Not Active
IC50 ([5]; read-out: IC50): 3.6 µM
Activity [6]: Active
Activity [7]: Not Active

COc1ccc(N2C(=O)C=CC2=O)cc1
Activity [1]: Active
Activity [2]: Not Active
Activity [3]: Not Active
Activity [4]: Not Active
IC50 ([5]; read-out: IC50): 9.2 µM
Activity [6]: Active
Activity [7]: Not Active

Nc1ncnc2[nH]c(Sc3c([N+](=O)[O-])cc(Br)c4nsnc34)nc12
Activity [1]: Active
Activity [2]: Not Active
Activity [3]: Not Active
Activity [4]: Not Active
IC50 ([5]; read-out: IC50): 3.2 µM
Activity [6]: Active
Activity [7]: Not Active

CN(CCO)c1cc(Sc2nnc(-c3ccccc3)o2)c2nonc2c1[N+](=O)[O-]
Activity [1]: Active
Activity [2]: Not Active
Activity [3]: Not Active
Activity [4]: Not Active
IC50 ([5]; read-out: IC50): 5.3 µM
Activity [6]: Active
Activity [7]: Not Active

O=S(=O)(C[n+]1sc(Nc2ccccc2)nc1-c1ccccc1)c1ccc2ccccc2c1.[Br-]
Activity [1]: inactive
Activity [2]: Not Active
Activity [3]: Not Active
Activity [4]: Not Active
IC50 ([5]; read-out: IC50): 28 µM
Activity [6]: inactive
Activity [7]: Not Active

O=C(O)CSc1cc(Cl)c2nonc2c1[N+](=O)[O-]
Activity [1]: Active
Activity [2]: Not Active
Activity [3]: Not Active
Activity [4]: Not Active
IC50 ([5]; read-out: IC50): 17 µM
Activity [6]: Active
Activity [7]: Not Active

CN(C)c1nc(-c2ccccc2)[n+](C)s1.[O-][Cl+3]([O-])([O-])[O-]
Activity [1]: Active
Activity [2]: Not Active
Activity [3]: Not Active
Activity [4]: Not Active
IC50 ([5]; read-out: IC50): 5.3 µM
Activity [6]: Active
Activity [7]: Not Active

[Br-].c1ccc(CNc2nc(-c3ccccc3)[n+](-c3ccccc3)s2)cc1
Activity [1]: Active
Activity [2]: Not Active
Activity [3]: Not Active
Activity [4]: Not Active
IC50 ([5]; read-out: IC50): 2.4 µM
Activity [6]: Active
Activity [7]: Not Active

O=S(=O)(Nc1cc(Sc2nc3ccccc3s2)c(O)c2ccccc12)c1ccccc1
Activity [1]: Active
Activity [2]: Not Active
Activity [3]: Not Active
Activity [4]: Not Active
IC50 ([5]; read-out: IC50): 9.9 µM
Activity [6]: Active
Activity [7]: Not Active

O=S(=O)(Nc1cc(Br)c(O)c2ccccc12)c1ccc(F)cc1
Activity [1]: Active
Activity [2]: Not Active
Activity [3]: Not Active
Activity [4]: Not Active
IC50 ([5]; read-out: IC50): 4.4 µM
Activity [6]: Active
Activity [7]: Not Active

O=C1C=CC(=O)N1c1cc(Cl)cc(Cl)c1
Activity [1]: Active
Activity [2]: Not Active
Activity [3]: Not Active
Activity [4]: Not Active
IC50 ([5]; read-out: IC50): 3.1 µM
Activity [6]: Active
Activity [7]: Not Active

O=S(=O)(Nc1cc(Sc2nc[nH]n2)c(O)c2ccccc12)c1ccc(Cl)cc1
Activity [1]: Active
Activity [2]: Not Active
Activity [3]: Not Active
Activity [4]: Not Active
IC50 ([5]; read-out: IC50): 1.4 µM
Activity [6]: inactive
Activity [7]: Not Active

O=C(O)CSc1cc(NS(=O)(=O)c2cccc([N+](=O)[O-])c2)c2ccccc2c1O
Activity [2]: Not Active
Activity [3]: Not Active
Activity [4]: Active
IC50 [5]: Not Active
Activity [7]: Not Active

CC(C)c1ccc(S(=O)(=O)Nc2cc(SCCC(=O)O)c(O)c3ccccc23)cc1
Activity [2]: Not Active
Activity [3]: Not Active
Activity [4]: Active
IC50 [5]: Not Active
Activity [7]: Not Active

Cc1ccc(S(=O)(=O)C[n+]2sc(N(c3ccccc3)c3ccccc3)nc2-c2ccccc2)cc1.[Cl-]
Activity [2]: Not Active
Activity [3]: Not Active
Activity [4]: Not Active
IC50 ([5]; read-out: IC50): 26 µM
Activity [7]: Not Active

[Cl-].c1ccc(C[n+]2sc(Nc3ccccc3)nc2-c2ccccc2)cc1
Activity [2]: Not Active
Activity [3]: Not Active
Activity [4]: Not Active
IC50 ([5]; read-out: IC50): 3.1 µM
Activity [7]: Not Active

Cc1ccc(-c2nnc(SC3CC(=O)N(c4ccc5ccccc5c4)C3=O)[nH]2)cc1 (configuration not stated)
Activity [1]: Active
Activity [2]: Not Active
Activity [3]: Not Active
Activity [4]: Not Active
Activity [6]: Active
Activity [7]: Not Active

CC(C)c1ccc(S(=O)(=O)Nc2cc(Sc3nc[nH]n3)c(O)c3ccccc23)cc1
Activity [1]: Active
Activity [2]: Not Active
Activity [3]: Not Active
Activity [4]: Not Active
Activity [6]: Active
Activity [7]: Not Active

CC(C)(C)c1ccc(S(=O)(=O)Nc2cc(SCC(=O)O)c(O)c3ccccc23)cc1
Activity [2]: Not Active
Activity [3]: Not Active
Activity [4]: Active
IC50 [5]: Not Active
Activity [7]: Not Active
